PDI inh – inhibitors of human PDI, primary screen, biochemical, turbidity, single point, plate reader; Protein disulfide-isomerase (Homo sapiens), P07237; PDI insulin aggregation turbidity, A650, 90 min; inhibition, % at 10 µM; hit rate 0.052% among 350,000;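 active means mean inhibition across replicates of 30% or more, whatever share of single replicates reach that level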
S100A4 inh HTS – inhibitors of S100A4-myosin IIA peptide binding, primary screen, biochemical, fluorescence polarization, TAMRA-MyoIIA peptide; Protein S100-A4 (Homo sapiens), P26447; inhibition, % at 10.7 µM; hit rate 0.14% among 360,000;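 active means mean inhibition of at least 70% across replicates, with every replicate also reaching that level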
Target sequence (P26447 whole entry, looked up): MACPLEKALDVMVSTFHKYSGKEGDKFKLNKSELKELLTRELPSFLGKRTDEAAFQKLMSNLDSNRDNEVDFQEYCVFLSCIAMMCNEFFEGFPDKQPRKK
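Assay system: human S100A4 monomer with TAMRA-labelled myosin IIA peptide / Buffer or medium: Calcium-containing HEPES buffer, pH 7.2 / Reagent: TAMRA-labelled myosin IIA heavy-chain peptide probe, 5 nM / Compound: one dose per compound / Timing: polarization read 5 min after assay mix addition, stable 5–60 min / Benchmarks: neutral control DMSO, positive control TFP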
ERp5 block – inhibitors of ERp5-driven insulin aggregation, primary screen, biochemical, turbidity, absorbance 650 nm, single point | Protein disulfide-isomerase A6 (Homo sapiens), Q15084 | 90 min | inhibition, % at 9.99 µM | hit rate 0.05% among 350,000 | AID 651711, 2012;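 active means mean replicate inhibition above about 25%, with every replicate also reaching it, limit read from the data, passing the limit was not always enough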
GSIS activator – GLuc luminescence reporter in INS-1E cells, primary screen for activators of glucose-dependent secretion of insulin | INS-1E GLuc reporter insulin secretion, 2-3 h | activation, % at 16.6 µM | hit rate 0.61% among 370,000 | AID 743287, 2014;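 active means lowest replicate activation of at least 40%, so every replicate reaches that level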;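 further: 0% = median of neutral control wells and 100% = median of IBMX positive control wells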
SIRT5 block – SIRT5 desuccinylase inhibitors, primary screen, biochemical, fluorescence imaging, single point, set 5. NAD-dependent protein deacylase sirtuin-5, mitochondrial (Homo sapiens), Q9NXA8. Purified SirT5, succinyl-peptide AMC, trypsin-coupled fluorescence. inhibition, % at 15 µM. hit rate 1.1% among 330,000; in the data active means inhibition above about 15%
Target sequence (Q9NXA8 whole entry, looked up): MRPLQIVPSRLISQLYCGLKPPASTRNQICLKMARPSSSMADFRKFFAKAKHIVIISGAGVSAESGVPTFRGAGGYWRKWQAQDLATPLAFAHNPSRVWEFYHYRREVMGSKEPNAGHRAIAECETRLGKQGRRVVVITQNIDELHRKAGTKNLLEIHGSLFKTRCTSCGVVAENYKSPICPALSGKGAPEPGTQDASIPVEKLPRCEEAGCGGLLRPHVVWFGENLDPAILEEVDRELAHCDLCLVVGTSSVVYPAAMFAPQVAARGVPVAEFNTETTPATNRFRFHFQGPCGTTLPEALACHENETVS
* hit, by the source's call; nt = no result given; ! = not active in a repeat. In the library only some 1.5% were active in any assay of this set; here they are far more common.

SMILES	PDI inh	S100A4 inh HTS	ERp5 block	GSIS activator	SIRT5 block
COc1cc(=O)[nH]c(SC(C)C(=O)Nc2cccc3ccccc23)n1 (stereo not drawn)	-3	1	5	-7	75*
CC1(C)CC2CC(C)(CN2C(=O)c2ccc([N+](=O)[O-])cc2)C1 (stereo not drawn)	-1	-1	3	-7	21*
Cc1[nH]n(-c2ccccc2)c(=O)c1/C=N/c1ccccn1	-19	nt	nt	22	nt
CC(C)c1ccc(-n2c(-c3ccccc3)c[n+]3c2CCc2ccccc2-3)cc1	3	6	1	-66	-2
Cc1cc(N2CCN(C)CC2)nc2ccc(NC(=S)N3CCCCCC3)cc12	5	1	4	19	20*
COc1ccc(/C=C2\SC(N3CCCCC3)=NC2=O)cc1OC	8	12	-3	66*	1
Cc1ccc(NC(=O)c2cc(N3C(=O)C=CC3=O)ccc2Cl)cc1C	6	nt	nt	50*	nt
COc1cccc(NC(=O)N2CC(=O)N3[C@H](CO)[C@@H](c4ccc(C#CCC5CCCC5)cc4)[C@@H]3C2)c1	nt	-2	-3	0	24*
COc1ccc(S(=O)(=O)Nc2ccc3c(c2)C(=O)N([C@H](C)CO)C[C@H](C)[C@H](CN(C)Cc2ccc(Oc4ccccc4)cc2)O3)cc1	nt	-3	1	2	31*
CC(=O)NS(=O)(=O)c1ccc(NC(=O)/C=C/c2cn(-c3ccccc3)nc2-c2ccccc2)cc1	-1	-3	-1	-11	-7
COCC(=O)Nc1ccc2c(c1)[C@@H]1C[C@@H](CC(=O)N[C@H](C)c3ccccc3)O[C@H](CO)[C@@H]1O2	nt	-18	-2	5	-1
O=C(C[C@@H]1CC[C@@H]2[C@H](COC[C@H](O)CN2C(=O)Nc2ccc(F)cc2)O1)NC1CCC1	nt	15	6	7	-1
C[C@@H]1CCCCO[C@H](CN(C)S(=O)(=O)c2ccc(F)cc2)[C@@H](C)CN([C@@H](C)CO)C(=O)c2cc(NS(=O)(=O)c3ccccc3)ccc2O1	nt	-5	4	-20	17*
CCC(=O)Nc1ccc2c(c1)C(=O)N(C)C[C@H](OC)[C@@H](C)CN(CC1CCCCC1)[C@H](C)CO2	nt	-3	-1	-20	18*
CO/N=C/C(c1ncc(C(F)(F)F)cc1Cl)S(=O)(=O)c1ccccc1 (stereo not drawn)	2	8	-3	-4	-1
C[C@H](O)C#Cc1cnc2c(c1)C(=O)N([C@@H](C)CO)C[C@H](C)[C@H](CN(C)CC1CCCCC1)O2	nt	1	32*	4	-2
c1cn2cc(-c3ccc(CN4CCOCC4)cc3)ccc2n1	-12	5	-1	55*	nt
O=C(Nc1cccc(Cl)c1)Nc1nnc(CSCCOc2ccc(Cl)cc2)s1	0	nt	nt	54*	nt
N#C[C@@H]1[C@H](c2ccccc2-c2cccc(F)c2)[C@@H](CO)N1C(=O)C1CC1	nt	77*	4	-4	3
CCCN(C#N)c1nc(NCC)nc(NC(C)C)n1	4	nt	nt	nt	nt
CC(=O)C[C@@H](O)CC(=O)[C@H]1OC(=O)[C@H](C)C/C=C\Cc2ccccc21	-6	7	3	-3	-2
CO[C@@H]1CN(C)C(=O)c2ccc(NC(=O)c3ccc(F)cc3)cc2OC[C@H](C)N(C(=O)CC2CC2)C[C@@H]1C	nt	-9	1	-15	3
Cc1cc(C2C(=O)c3ccccc3C2=O)c(C)c(C)c1C	-9	-3	-3	-3	19*
O=C(C[C@@H]1C[C@H]2c3cc(NC(=O)c4ccc5c(c4)OCO5)ccc3O[C@H]2[C@@H](CO)O1)NCc1ccc(Oc2ccccc2)cc1	nt	9	3	-1	-2
Cc1ccc(S(=O)(=O)N(C)C[C@H]2Oc3c(NC(=O)c4cc(C)nn4C)cccc3C(=O)N([C@H](C)CO)C[C@H]2C)cc1	nt	-5	10	-3	1
SMILES	PDI inh	S100A4 inh HTS	ERp5 block	GSIS activator	SIRT5 block
O=C(O)CSCC(=O)Nc1cc(C(F)(F)F)ccc1Cl	7	nt	nt	49*	nt
CCn1nnc(NC(=O)c2sc3ccccc3c2Cl)n1	5	nt	nt	43*	nt
O=C(C[C@@H]1C[C@@H]2c3cc(NC(=O)Cc4ccncc4)ccc3O[C@@H]2[C@H](CO)O1)NCc1ccccn1	nt	9	-7	8	-2
CCC(=O)N1C[C@@H](C)[C@@H](OC)CN(C)C(=O)c2ccc(NC(=O)Nc3cccc(F)c3)cc2OC[C@H]1C	nt	-16	-1	-9	4
C[C@@H]1CCCCO[C@H](CN(C)S(=O)(=O)c2ccc(Cl)cc2)[C@H](C)CN([C@@H](C)CO)C(=O)c2cc(NS(=O)(=O)c3ccc(F)cc3)ccc2O1	nt	-4	-3	-9	22*
CNC[C@H]1OCCCC[C@@H](C)Oc2ccc(NC(=O)Nc3ccc4c(c3)OCO4)cc2C(=O)N([C@@H](C)CO)C[C@H]1C	nt	20	0	4	6
O=c1c(O[C@H]2O[C@@H](CO)[C@H](O)[C@@H](O)[C@@H]2O)c(-c2ccc(O)cc2)oc2cc(O)cc(O)c12	63*	-4	4	-6	nt
CN1C(=O)/C(=C2\SC(N3CCCCCC3)=NC2=O)c2ccccc21	16	-1	3	5	32*
Clc1ccc(OCCn2ccnc2)c(Cl)c1	7	nt	nt	49*	nt
COCCNc1nc(Oc2cncc(Cl)c2)c2sccc2n1	-3	-1	-1	55*	nt
COc1ccc2c3c(n(C)c2c1)[C@H](CO)N(C)CC31CN(S(C)(=O)=O)C1	nt	nt	nt	9	nt
C[C@@H]1CN([C@H](C)CO)C(=O)c2cccc(NS(=O)(=O)c3cn(C)cn3)c2O[C@H]1CN(C)S(=O)(=O)c1cn(C)cn1	nt	6	-6	-2	-5
C[C@H](CO)N1C[C@H](C)[C@@H](CN(C)Cc2ccc(Cl)c(Cl)c2)Oc2ccc(NC(=O)CCN3CCOCC3)cc2CC1=O	nt	5	0	8	-1
CCCS(=O)(=O)c1c(S(=O)(=O)CCC)c2c(N)cccn2c1C(=O)c1ccc(OC)cc1	1	6	0	5	16*
COc1ccc2c3c([nH]c2c1)[C@@H](CO)N(Cc1ccccc1)CC31CN(S(=O)(=O)c2ccc(C)cc2)C1	nt	-5	4	1	0
